Three compounds from PMC8131326 (The Journal of Biological Chemistry, 2021) can be followed below.

One assay deals with human Kv1.1. As to the kind of experiment: Whole-cell patch clamp, HEK 293T cells expressing Kv1.1. Format: cell-based. The settings on record: 0.2 mM TEA; n = 5. In outline: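 HEK 293T cells carrying plasmids for human Kv1.1 plus EGFP. Whole-cell patch clamp at room temperature after holding at −70 mV for 4 min, filtered at 2 kHz and digitized at 20 kHz. Currents elicited by a +10 mV depolarization were compared before and after application of the test agent.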
In general terms: The patch-clamp technique gives a direct electrical read-out from membranes.

Assay [1] relates to carrageenan-induced paw edema in mice. As to the kind of experiment: Carrageenan-induced paw edema assay. Type of assay: in vivo, Kunming mice. To be noted: FS48 1.5 mg/kg. Summed up:
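Male and female Kunming mice, randomized into four groups of six. Test compound (1.5 mg/kg), saline or aspirin (5 mg/kg) given i.p. 1 h before intraplantar 1% carrageenan in saline (50 μl) into the right hind paw. Paw volume to the ankle measured by plethysmometer before injection and at 2–24 h; swelling taken as Δvolume. In a second set, paws were excised at 4 h for histology, cytokine and MPO assays. Mean ± SEM, n = 6.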
(In general: Carrageenan injected into the paw causes an acute inflammation.)

Assay [2] concerns NO production in Raw 264.7 cells. As to the kind of experiment: LPS-induced NO production and iNOS mRNA in Raw 264.7 cells. The settings on record: 100 ng/ml LPS. Format: cell-based, murine. In outline:
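Nitrite: 5 × 10^4 Raw 264.7 cells/well grown overnight, then given test compound (0.1–10 μM) plus 100 ng/ml LPS (E. coli O55:B5) for 24 h; supernatant assayed by Griess reagent at 540 nm. MgTx 100 nM served as positive control; cells without compound and/or LPS as negative controls; repeated four times. iNOS mRNA: 3 μM compound plus LPS for 8 h, SYBR qRT-PCR normalized to GAPDH (2−ΔΔCT), fold change versus untreated, in triplicate.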

The subject of assay [3] is Kv1.3 expression in Raw 264.7 cells. As to the kind of experiment: Kv1.3 channel mRNA and protein expression in LPS-activated Raw 264.7 cells. Type of assay: cell-based, murine. The settings on record: 3 μM FS48, 100 nM MgTx, 100 ng/ml LPS. In outline:
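Raw 264.7 cells activated with 100 ng/ml LPS and exposed to test compound (3 μM) or MgTx (100 nM) for 24 h. Kv1.3 mRNA: Trizol RNA extraction, SYBR qRT-PCR (95 °C 5 min; 40 cycles of 95 °C 15 s / 60 °C 45 s), normalized to GAPDH by 2−ΔΔCT, in triplicate. Kv1.3 protein: western blot with primary antibody 1:2000 overnight at 4 °C, HRP chemiluminescence, densitometry against GAPDH, in triplicate.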

Assay [4] relates to Kv current of LPS-activated Raw 264.7 cells. As to the kind of experiment: Kv currents of LPS-activated Raw 264.7 macrophages. Format: cell-based, murine. In outline: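 Raw 264.7 cells in DMEM/10% FBS at 37 °C, 5% CO2, LPS-activated. Whole-cell patch clamp at room temperature, held at −70 mV for 4 min to equilibrate, filtered at 2 kHz and digitized at 20 kHz, 80% series-resistance compensation. Currents compared before and after test compound or 100 nM MgTx, with amplitude taken at +40 mV. I–V curves used 150-ms steps from −50 to +40 mV, 10 mV increments, 2 s intervals. Mean ± SEM, at least four experiments.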

Regarding `CC[N+](CC)(CC)CC` [TEA, tetraethylammonium], the “reduction of Kv1.1 current by TEA” value in the assay with human Kv1.1 worked out at 31.81 ± 1.98%.

In the case of `CC(=O)Oc1ccccc1C(=O)O` [aspirin], in assay [1] (aspirin 5 mg/kg i.p., 4 h after carrageenan), the “carrageenan-induced secretion of IL-1β, IL-6, and TNF-α in paw tissues” value is “diminished”. Moreover, the “leukocyte infiltration in paw (histological analysis)” value in assay [1] (aspirin 5 mg/kg i.p., 4 h after carrageenan, HE stain) is on record as “obviously reduced”. Further, the “suppression of hind paw edema at 4 h versus model group” value in assay [1] (aspirin 5 mg/kg, intraperitoneally 1 h before carrageenan (1%, 50 μl), 4 h, n = 6) is given as “approximately 44.79%”.

As to “MgTx: a highly specific Kv1.3 blocker, positive control (UniProtKB P40755) (TIINVKCTSPKQCLPPCKAQFGQSAGAKCMNGKCKCYPH; UniProt P40755 1-39, looked up)”, the “effect on the second phase of carrageenan-induced paw edema” value in assay [1] (MgTx 0.4179 mg/kg, intraperitoneally 1 h before carrageenan) is recorded as “remarkable anti-inflammatory effects”. In assay [2] (10 μM FS48, 100 nM MgTx, 24 h, Griess reagent), the “inhibition of LPS-induced nitrite production” value is given as “about 37.65%”. For the same compound, the “LPS-induced increase of mRNA level of iNOS” value in assay [2] (exposure for 8 h, 3 μM FS48, qRT-PCR) is on record as “evidently inhibited”. Besides, the “Kv1.3 mRNA expression induced by LPS” value in assay [3] (real-time PCR) is “greatly reduced”. Also, the “decrease of Kv1.3 protein expression induced by LPS” value in assay [3] (24 h, western blot normalized to GAPDH) is 76.15 ± 13.81%. The “Kv currents at all test voltages (−50 to +40 mV)” value in assay [4] (1 μM FS48 or 100 nM MgTx, LPS-activated Raw 264.7 cells, n = 4) was “reduced markedly”. In addition, the “reduction of amplitude of Kv current of LPS-activated macrophages” value in assay [4] (at +40 mV, 100 nM MgTx, 10 μM FS48) is 59.45 ± 2.79%.
